The text below walks through data of PubChem BioAssay AID2805 (Sanford-Burnham Center for Chemical Genomics, 2010).

SMILES strings stand for the structures. The whole screen tested about 330,000 compounds, of which about 780 (0.24%) were called active. This is one part of a sample in which actives are shown more often than they occur. Unmarked numbers belong to inactive results.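 How the source made its calls: active means activation factor of at least 2 at 20 µM; inactive means the rest.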

The assay deals with intestinal alkaline phosphatase [Mus musculus]. Briefly: activators of mouse IAP, primary screen, biochemical, luminescence, uHTS (AID 2805). The settings on record: muIAP, CDP-Star luminescence, 30 min; at 10 µM; active compounds read high; 1 = vehicle-only enzyme signal, 0 = enzyme-free wells. The essentials:
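also added = chemiluminescent substrate CDP-Star | test system = mouse IAP enzyme | signal = chemiluminescence readout | compound = DMSO-dissolved test compounds | incubation = 30 min at room temperature | benchmarks = DMSO wells, no-enzyme wells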
With `COc1cccc(NC(=O)C2c3cc(OC)c(OC)cc3C(=O)N(C)C2c2cccnc2)c1` (stereo not drawn), the activation factor was 0.967. As for `S=C(NCc1ccco1)NCc1ccccc1Cl`, the activation factor was 1.01. As to `CN(c1cccc(NC(=O)c2ccc(CN3CCc4ccccc4C3)cc2)c1)S(C)(=O)=O`, the activation factor is 1.06. `O=C(Nc1cnn(Cc2ccc(Cl)cc2)c1)C1CCCC1`: the activation factor is 0.956. As to `S=C(NNC(=S)NC1CC2CCC1C2)NC1CC2C=CC1C2` (stereo not drawn), the activation factor was 0.928. For `CCc1ccc(-n2c(SCc3cc(=O)n4cc(Br)ccc4n3)nc3[nH]ncc3c2=O)cc1`, the activation factor is 0.976. With `Cc1c(Cl)cccc1NC(=O)Nc1ccc(C(=O)N2CCCC2)cc1`, the activation factor was 2 (active).

With `O=C(CN1CCC(O)(c2cccc(C(F)(F)F)c2)CC1)NCCc1ccccc1`, the activation factor is 0.933. With `O=C(COc1ccc(S(=O)(=O)N2CCOCC2)cc1Cl)N1CCOCC1`, the activation factor was 1.01.

For the compound `CCc1nn(CCCC(=O)NC(C)c2ccccc2)c(=O)c2cc3occc3n12` (stereo not drawn), the activation factor was 0.908.

As to `CC(C)c1nc(SCC(=O)NC(=O)NC(C)(C)C)n[nH]1`, the activation factor is 1.

`CC(NC(=S)Nc1ccc(OC(F)F)cc1)c1ccc(F)cc1` (stereo not drawn): the activation factor was 2.2 (active). `CCN(C(=O)Cc1nc(N)n[nH]1)C1(C(=O)Nc2ccccc2)CCCCC1`: the activation factor was 1. Regarding `O=C(NCCOc1ccccc1F)Nc1ccc(Br)cc1`, the activation factor is 2.2 (active).

Consider `Cc1cc(NC(=O)CCC(=O)N(CC(=O)NCC2CCCO2)c2ccccc2C)no1` (stereo not drawn), for which the activation factor is 0.924. To `CCc1ccccc1N1CN(Cc2ccco2)CNC1=S` belongs 0.992; to `COc1ccc(-c2nn(-c3ccccc3)cc2C(=O)Nc2nccs2)cc1OC`, 1; to `CCn1cc(CN2CCC(C(=O)Nc3cccc(-c4cccc(Cl)c4)c3)CC2)cn1`, 5.15 (active). To `c1ccc(CCN2CN=C(Nc3nc4ccccc4o3)NC2)cc1` belongs 0.958. For `COc1cc(OC)cc(-c2nc3ccccc3c(=O)n2NC(=O)c2cccnc2Cl)c1`, the activation factor was 0.962.

For `CCN(CC(=O)Nc1ccccc1C(=O)NC1CC1)Cc1cccs1`, the activation factor is 0.951.

As for `CN(c1ccccc1)S(=O)(=O)c1cccc(NC(=O)Cc2ccc(Cl)cc2)c1`, the activation factor was 1.55. For the compound `CC(C)(C)NS(=O)(=O)c1ccc(NC(=O)NC2CCCCC2)cc1`, the activation factor was 1.7. The value for `CCC(=O)c1ccc(OCC(O)Cn2nc(C)c(C(C)=O)c2C)cc1` (stereo not drawn) was 0.903. As for `Cc1cc(C(=O)NCCc2ccc(Cl)cc2)n(-c2ccccc2)n1`, the activation factor is 1.02. `COc1ccc(NC(=O)c2cn(-c3ccccc3)nc2SC)cc1`: the activation factor was 3.32 (active). Take `COC(=O)CNC(=O)c1ccc2c(c1)S(=O)(=O)c1ccccc1C2=O`: the activation factor is 1.01.

`CN(C)C(=O)N1CCNCC1`: the activation factor was 0.933.

Regarding `COc1cccc(N(Cc2nnc3n2CCCCC3)C(=O)Nc2ccccc2F)c1`, the activation factor is 1.08. As for `COc1cccc(NC(=O)C2CCCN2C(=O)OCc2ccccc2)c1` (stereo not drawn), the activation factor is 0.929. For `Cc1c(C(C)(C)O)[nH]c2ccc(C#N)cc12`, the activation factor is 1.11.

Consider `CN(C)S(=O)(=O)c1cccc(NC(=S)NCc2ccc3c(c2)OCO3)c1`, for which the activation factor is 2.5 (active).

Consider `COc1cccc2c(C)c(C(=O)O)[nH]c12`, for which the activation factor was 0.981. Take `CCN(CC)Cc1nc2sc(C)c(C)c2c(=O)[nH]1`: the activation factor was 0.952. Consider `CCOC(=O)c1cc(C)sc1NC(=O)C1CCC1`, for which the activation factor is 1.01. Take `CC(C)c1ccc(NC(=O)NC2CCCCC2)cc1`: the activation factor was 1.77.

Take `O=P(O)(CN1CCCCCC1)C1Cc2ccccc2C1`: the activation factor is 1.05. As for `N=c1c2c(-c3ccccc3)c(-c3ccccc3)n(Cc3ccccc3)c2ncn1CCCO`, the activation factor was 0.982. For `CC(=O)c1cc(CN2CCC(C(=O)Nc3cccc(-c4cscn4)c3)CC2)cs1`, the activation factor is 1.08. `O=C(NCC1CCCO1)c1ccccc1-c1nc(-c2ccccc2Cl)no1` (stereo not drawn): the activation factor was 0.926. To `O=C(Cn1cnc2ccccc2c1=O)NCC1COc2ccccc2O1` (stereo not drawn) belongs 0.99; to `COc1cccc(NC(=O)CN2CCN(CC(=O)Nc3ccccc3Cl)CC2)c1`, 0.978; to `COc1cc(NC(=O)Nc2ccc(C)cc2)cc([N+](=O)[O-])c1`, 0.983. The value for `COc1ccc(NC(=O)Nc2ccc3c(c2)C(=O)N([C@H](C)CO)C[C@H](C)[C@@H](CN(C)C(=O)Nc2ccc4c(c2)OCO4)O3)cc1` was 2.74 (active); that for `Cc1ccc(C)c(S(=O)(=O)N2CCCOC2CNC(=O)C(=O)NC2CCCCC2)c1` (stereo not drawn) was 1.04. To `CC(NC(=O)Nc1ccc2c(c1)OCO2)c1ccncc1` (stereo not drawn) belongs 1.02.

In the case of `CCNS(=O)(=O)c1ccc(NC(=O)Nc2cccc(C(F)(F)F)c2)cc1`, the activation factor was 2.22 (active). In the case of `Cn1cccc1C(C#N)c1ccccc1C#N` (stereo not drawn), the activation factor is 0.962. On to `N#CCCCn1c(O)c(N=NC(=O)C(O)c2ccccc2)c2ccccc21` (stereo not drawn), for which the activation factor is 0.987. Consider `S=C(NCCc1ccccc1)NCc1ccccc1Cl`, for which the activation factor was 2.23 (active). As to `COCCNC(=O)CCCN1C(=O)c2ccccc2Sc2ncccc21`, the activation factor was 1.03.

For `CCCn1nnnc1NC(=O)COc1ccc(Cl)cc1C`, the activation factor was 0.94. Take `COc1ccc(C)cc1NC(=O)NCCCCc1ccccc1`: the activation factor is 1.36.
